An excerpt weighted towards active compounds, which were near 3.3% of everything screened.
ABCB6 inh MLPCN – human ABCB6 transporter inhibition; Q9NP58; K562-ABCB6 porphyrin accumulation, flow cytometry, 1 h; hits give low values; fluorescence ratio to DMSO, % at 10 µM; 360,000 tested, 0.19% active;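 active = fluorescence ratio to DMSO below 75%, the collection mean minus 3 SD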;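 also: signal is porphyrin accumulated inside mitochondria; 100% equals median channel fluorescence of DMSO control wells; lower ratio means ABCB6 inhibition with less porphyrin fluorescence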
Target sequence (Q9NP58 whole entry, looked up): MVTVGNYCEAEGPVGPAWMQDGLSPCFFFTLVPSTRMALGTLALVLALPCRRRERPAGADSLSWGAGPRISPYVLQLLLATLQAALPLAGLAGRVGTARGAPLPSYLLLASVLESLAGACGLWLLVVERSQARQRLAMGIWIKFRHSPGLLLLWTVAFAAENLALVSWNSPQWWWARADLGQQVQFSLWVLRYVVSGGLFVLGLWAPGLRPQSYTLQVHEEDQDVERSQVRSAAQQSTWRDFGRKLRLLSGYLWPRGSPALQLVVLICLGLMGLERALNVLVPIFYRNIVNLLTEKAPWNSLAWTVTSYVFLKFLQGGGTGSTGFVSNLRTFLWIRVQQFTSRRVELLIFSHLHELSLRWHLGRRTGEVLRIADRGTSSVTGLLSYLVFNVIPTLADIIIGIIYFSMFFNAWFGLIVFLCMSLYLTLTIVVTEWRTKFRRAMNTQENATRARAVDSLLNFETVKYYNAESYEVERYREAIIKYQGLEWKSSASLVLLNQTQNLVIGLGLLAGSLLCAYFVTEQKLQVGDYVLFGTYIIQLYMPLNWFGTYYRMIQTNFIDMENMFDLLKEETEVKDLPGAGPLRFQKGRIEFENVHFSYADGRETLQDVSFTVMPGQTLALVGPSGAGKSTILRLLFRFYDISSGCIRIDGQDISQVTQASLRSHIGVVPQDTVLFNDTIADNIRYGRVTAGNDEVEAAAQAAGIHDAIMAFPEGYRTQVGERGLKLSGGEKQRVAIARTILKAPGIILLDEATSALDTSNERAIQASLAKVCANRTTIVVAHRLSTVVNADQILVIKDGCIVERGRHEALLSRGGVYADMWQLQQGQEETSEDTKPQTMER
FXN GAA850 act – frataxin GAA850 promoter activation; HEK293 lucGAA850 FXN promoter luciferase reporter, 24 h; percent of 10 µM SAHA response; activation, % at 6 µM; 360,000 tested, 0.56% active; AID 540364;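 active = activation above the average of all compounds screened plus 3 SD, cutoff fixed separately per campaign, cut at about 7.5% in these data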;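 also: 0% = DMSO wells and 100% = 10 µM SAHA wells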
AHR act – activators of human aryl hydrocarbon receptor; 320,000 tested, 2.5% active; activation, % at 5 µM; AHR-responsive luciferase reporter cells, luminescence; in the data active = activation above about 47%;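 also: 0% = vehicle wells and 100% = reference agonist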
STAT3 act – increases IL-6 driven STAT3 reporter signal. U3A cells, IL-6 STAT3-luciferase reporter, luminescence; 100% = signal with IL-6 EC80 alone. activation (% of control), % at 5.6 µM. 190,000 tested, 0.91% active. AID 871;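 active = activation above the screen-wide mean of compound activation plus 3 SD, cut at about 130% in these data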;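 also: 0% = background luminescence of wells with medium and substrate only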
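Material: STAT3-luciferase reporter U3A cells. Controls: IL-6-treated wells, 100% activation. Read-out: % activation versus median of IL-6-stimulated wells. Probe or stimulus: IL-6 stimulus at 33 ng/mL final. Timing: compound 1 h, then IL-6 6 h at 37 °C. Signal: reporter luminescence signal.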
GAA30 counter – counter-screen for GAA850 frataxin promoter activators: GAA30 promoter activation. AID 588350. activation, % at 6 µM. shares compounds with FXN GAA850 act. HEK293 lucGAA30 FXN promoter luciferase, 24 h; DMSO = 0%, 5 µM ipriflavone = 100%. 1,900 tested, 66% active;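 active = mean activation above the mean of solvent-only control wells plus 3 SD, cut at about 22% in these data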;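 also: counterscreen of GAA850 promoter hits where activity marks nonselective or luminescence artifacts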
GAA850 confirm – GAA850 FXN promoter activation confirmation; shares compounds with FXN GAA850 act; HEK293 lucGAA850 FXN promoter luciferase reporter, 24 h; 100% = activation by SAHA; activation, % at 6 µM; 1,900 tested, 86% active;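 active = mean activation above a set limit taken from the primary screen, cut at about 8% in these data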;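 also: 0% = DMSO wells and 100% = 10 µM SAHA wells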
The depositor's hits bear a star; nt = no result shown.

SMILES	ABCB6 inh MLPCN	FXN GAA850 act	AHR act	STAT3 act	GAA30 counter	GAA850 confirm
CCN(CC)C(=O)CSc1nnc(-c2ccc(F)cc2)n1N	95	1	6	97	nt	nt
Cc1cc(NC(=O)CCS(=O)(=O)c2nc(-c3ccccc3)cc(C(F)(F)F)n2)no1	97	4	5	nt	nt	nt
Cc1ccnc(NC(=O)Cc2ccc(-c3ccccc3)cc2)c1	92	7.9*	22	nt	101*	46*
CCOc1ccc2c(c1)c(N=Nc1cccc(C(=O)O)c1)c(O)n2C	97	8.8*	8	113	107*	38*
C=CCC[C@@H](CCCCC)OC(=O)/C=C/[C@H](O)[C@@H](O)C[C@H](O)CC=C	95	nt	nt	nt	nt	nt
CCOc1ccccc1C(=O)NCC(=O)NCCc1ccc(S(N)(=O)=O)cc1	101	-1	-1	nt	nt	nt
Cc1ccc(S(=O)(=O)n2c([N+](=O)[O-])cnc2C)c(C)c1C	102	1	1	81	nt	nt
O=S(=O)(NCC(Nc1ccc(Cl)cc1)c1ccccc1)c1ccc(Cl)cc1 (stereo not drawn)	93	8.5*	-2	95	7	10.0*
C=C1CCN([C@@H](Cc2ccccc2)C(=O)Nc2ccc(OC)cc2)S(=O)(=O)c2ccccc21	94	12*	3	nt	29*	13*
Cc1ccc(NC(=O)CSCC(=O)Nc2cc(C(F)(F)F)ccc2N2CCOCC2)cc1	104	11*	2	nt	25*	11*
CC(=O)c1ccc(NC(=S)N(C)C2CCN(C)CC2)cc1	99	14*	2	93	22*	7
Brc1ccc(C=Nc2ccc3c(c2)OCCOCCOCCO3)s1	98	2	2	96	nt	nt
OCC1OC(n2cnc3c(NC4CCCCC4)ncnc32)C(O)C1O (stereo not drawn)	93	9.6*	1	nt	37*	17*
Cc1cc(OCC(O)CN2CCN(c3ccccn3)CC2)cc(C)c1Cl (stereo not drawn)	101	1	-1	nt	nt	nt
COC(=O)[C@]12CCCCC=C1N(Cc1ccccc1)C(=O)[C@H](CC(=O)NCc1cccc(C(F)(F)F)c1)C2	101.0	nt	nt	nt	nt	nt
O=C(O)c1ccc(N/N=C/c2ccc(-c3cc(Cl)ccc3Cl)o2)cc1	103	4	19	nt	nt	nt
OC1CCN(C(c2ccc3ncccc3c2)c2nnnn2C2CCCCC2)CC1 (stereo not drawn)	99	7.8*	-1	105	8	8
Cc1ccccc1Sc1c(C#N)c(-c2ccccc2)nn1C	95	1	-5	98	nt	nt
Cc1cccc(N=C2NN=C(c3ccccc3F)CS2)c1C	96	-1	37	94	nt	nt
Nn1cnc2c(ncn2C2OC(CO)C(O)C2O)c1=O (stereo not drawn)	94	13*	nt	nt	14	6
CC1CN(c2ccc(NS(=O)(=O)c3ccccc3)cc2C(=O)O)CC(C)O1 (stereo not drawn)	98	-1	1	nt	nt	nt
CS(=O)(=O)c1nc(-c2ccccc2)cc(C(F)(F)F)n1	98	25*	-7	101	-82	-27
O=C(O)c1ccc(N/N=C/c2ccc(-c3cccc(Cl)c3)o2)cc1	96	11*	128*	nt	112*	42*
Fc1ccccc1N=C1NN=C(c2ccccc2)CS1	81	8.0*	47	109	124*	41*
CC(=O)c1c(C)nc2nonc2c1N	99	0	2	106	nt	nt
SMILES	ABCB6 inh MLPCN	FXN GAA850 act	AHR act	STAT3 act	GAA30 counter	GAA850 confirm
O=C(Nc1ccc(N2CCCC2)c(Cl)c1)c1ccccc1[N+](=O)[O-]	92	1	10	106	nt	nt
C=C1CCN([C@H](C(=O)Nc2ccc(OC)cc2)C(C)C)S(=O)(=O)c2ccccc21	96	9.5*	0	nt	15	12*
N#C/C(=C/c1ccc(O)c(O)c1)c1nc2ccccc2[nH]1	133	9.2*	31	nt	102*	39*
COc1cccc(-c2cnc3c(NC=O)cc(-c4ccc(N5CCN(C)CC5)cc4)cn23)c1	114	8.8*	nt	nt	83*	40*
O=C(c1cnn(C(=O)c2ccco2)c1)c1cc(Cl)cc(Cl)c1O	103	-1	4	nt	nt	nt
COc1cccc(-c2cnc3c(NC=O)cc(-c4ccccc4)cn23)c1	104	-2	nt	nt	nt	nt
O=C(NC(=S)Nc1ccc(N2CCCC2)cc1)c1ccccc1[N+](=O)[O-]	93	8.8*	19	109	53*	13*
Cc1ccc(-n2ncc3c(N4CCCC(C)C4)ncnc32)c(C)c1 (stereo not drawn)	92	3	19	nt	nt	nt
OCC1OC(n2cnc3c(NC4CCCC4)ncnc32)C(O)C1O (stereo not drawn)	97	12*	0	nt	39*	20*
COc1ccc(C2c3c(-c4cc(Cl)c(C)cc4O)n[nH]c3C(=O)N2Cc2cccnc2)cc1OC (stereo not drawn)	98	3	6	111	nt	nt
Cc1ccc(-n2ncc3c(N4CCCC4)ncnc32)c(C)c1	98	7.6*	7	109	72*	24*
CCCC(=O)N(C1CC(C)C(C#N)(C#N)C1(C#N)C#N)N(C)C (stereo not drawn)	96	5	-3	nt	nt	nt
NNC(=O)c1ccc(OCC2CC(c3ccc(Cl)cc3)=NO2)cc1 (stereo not drawn)	96	1	14	nt	nt	nt
COc1cc2ccccc2cc1C(=O)Nc1cc(C)ccn1	96	8.4*	56*	nt	123*	39*
O=Cc1ccnc(-c2ccc(OC(=O)c3ccco3)cc2)n1	99	0	3	97	nt	nt
Cc1c(C(=O)NCc2cccc(Cl)c2)sc(=O)n1Cc1cccc(F)c1	101	12*	nt	nt	16	6
Cc1ccsc1C(=O)N1CCC1(C)C(=O)NCC(C)(C)C (stereo not drawn)	96	1	nt	nt	nt	nt
O=C1CCCN1CCCNc1ncnc2c1cnn2-c1ccc(Cl)cc1	95	15*	7	96	76*	33*
Cc1cc(C)cc(-n2c(SCC(=O)NCc3ccc4c(c3)OCO4)nc3ccccc3c2=O)c1	92	8.6*	3	96	18	7
NC[C@H](O)c1ccc(O)c(O)c1	98	7.6*	-1	nt	12	6
COCCN(C(=O)Nc1ccccc1OC)c1nc2ccccc2s1	96	2	8	nt	nt	nt
Nc1ncnc2c1ncn2C1OC(C(=O)NC2CC2)C(O)C1O (stereo not drawn)	98	9.7*	-2	nt	26*	15*
O=C(c1ccc(F)cc1)N1CCCCC(S(=O)(=O)c2ccccc2)C1=O (stereo not drawn)	92	0	4	102	nt	nt
Cc1ccsc1C(=O)N/N=C/c1ccc2c(c1)OCO2	98	8.8*	10	71	104*	29*
O/N=C(/CCc1ccccc1)c1ccc2c(c1)OCCO2	103	8.0*	10	105	117*	33*
